Calb FLC: C. albicans growth modulation with fluconazole | growth inhibition, % (test concentration not listed) | C. albicans CaCi-2 (fluconazole-resistant clinical isolate) + fluconazole, Alamar Blue growth, 48 h | AID 1979 | 300,000 tested, 0.57% active;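 active = growth inhibition above about 58% in most replicates, limit read from the data, passing the limit was not always enough; inconclusive = exactly half the replicates above a set limit; inactive = most replicates below a set limit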;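 also: all wells also contain fluconazole at 8 µg/ml as a sub-toxic cotreatment; 0% = median of DMSO wells and 100% = median of geldanamycin control wells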
MC4R antag cAMP: antagonists of human melanocortin 4 receptor (MC4R); MC4R-expressing cells, MTII-stimulated cAMP, LANCE TR-FRET; inhibition, % at 6.5 µM; 360,000 tested, 0.48% active; AID 540295;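 active = inhibition above its plate's cutoff, the mean of tested wells on that plate plus 3 SD, cut at about 29% in these data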;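 also: 0% = Melanotan II alone and 100% = Melanotan II plus saturating MCL0020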
Target sequence (P32245 whole entry, looked up): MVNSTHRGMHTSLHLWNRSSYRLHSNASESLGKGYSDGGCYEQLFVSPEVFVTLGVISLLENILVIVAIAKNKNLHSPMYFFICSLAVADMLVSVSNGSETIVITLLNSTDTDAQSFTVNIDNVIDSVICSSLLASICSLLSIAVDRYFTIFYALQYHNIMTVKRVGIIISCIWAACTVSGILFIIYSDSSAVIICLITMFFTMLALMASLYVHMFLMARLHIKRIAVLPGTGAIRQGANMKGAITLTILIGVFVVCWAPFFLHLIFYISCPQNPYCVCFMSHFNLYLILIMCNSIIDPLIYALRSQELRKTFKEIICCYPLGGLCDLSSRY
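Assay system: U2OS cells stably expressing human melanocortin 4 receptor (MC4R) / Dosing: 6.5 µM / Timing: compound 30 min, challenge 1 h, detection 1 h / Measured by: Eu-cAMP/anti-cAMP TR-FRET, emission 671 nm / Replicates: singlicate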
Efflux pump mplx: blocks antifungal efflux pumps in multiplex yeast assay; S. cerevisiae Candida pump triplex, Nile Red efflux; 330,000 tested, 0.44% active; inhibition, % at 10 µM;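 active = plate passing quality check with inhibition over a set limit, or well fluorescence over plate mean plus 4 SD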;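 also: Nile Red retained in pooled yeast measured as flow cytometry median fluorescence; 0% = buffer negative control and 100% = Enniatin B positive control; higher means more Nile Red kept so more efflux inhibition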
MC4R ag barr: human MC4R agonism via beta-arrestin | P32245 | 360,000 tested, 0.98% active | activation, % at 8.9 µM | AID 540308 | U2OS MC4R beta-arrestin complementation, luminescence; percent of melanotan II response, DMSO zero;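 active = activation above a per-plate cutoff, the mean activation of sample wells on that plate plus 3 SD, cut at about 8% in these data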
GalR3 antagonist: antagonists of human GalR3; O60755; HEK293 GalR3-CNG cAMP membrane potential fluorescence; galR3 body fused to GalR1 C-terminus; inhibition, % at 3 µM; 360,000 tested, 0.44% active; AID 651719;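 active = inhibition above the screen-wide average plus 3 SD, cut at about 13% in these data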;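 also: forskolin and galanin both at EC90 stimulate the cells; cAMP rise reported by CNG channel membrane potential dye signal; 0% = forskolin plus galanin with DMSO and 100% = forskolin alone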
TAG inh: triacylglycerol accumulation inhibition | H9c2 cells, Nile Red lipid (TAG) fluorescence; cells loaded with 200 µM oleic acid | inhibition, % at 12.5 µM | 230,000 tested, 0.66% active | AID 651582;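 active = pattern-corrected inhibition of lipid staining of at least 50% with the nuclear-stain viability signal not falling by more than 50%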;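 also: 0% = DMSO wells and 100% = triacsin C control wells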
U2OS cAMP counter: U2OS forskolin cAMP inhibition counter-screen. shares compounds with MC4R antag cAMP. parental U2OS, LANCE TR-FRET. inhibition, % at 6.5 µM. 1,600 tested, 26% active. AID 602193;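 active = mean inhibition over triplicates above the low-control well mean plus 3 SD, set per campaign, cut at about 13% in these data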;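 also: signal is single emission at 671 nm which falls as cellular cAMP rises; 0% = forskolin-stimulated wells and 100% = buffer without forskolin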
MC4R cAMP antag: human MC4R cAMP antagonism confirmation; MC4R-expressing cells, MTII-stimulated cAMP, TR-FRET; 1,600 tested, 27% active; inhibition, % at 6.5 µM; shares compounds with MC4R antag cAMP; in the data active = inhibition above about 29%;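 also: 0% = agonist stimulated wells alone and 100% = agonist stimulated wells plus saturating reference antagonist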
* hit, by the source's call; ? = inconclusive; . = no result given. Rows were chosen to be rich in hits. Some 2.9% of all compounds tested hit in one or more screens of this group.

SMILES	Calb FLC	MC4R antag cAMP	Efflux pump mplx	MC4R ag barr	GalR3 antagonist	TAG inh	U2OS cAMP counter	MC4R cAMP antag
O=C(Nc1cc(Cl)ncn1)c1ccccc1	2.6	30.0*	0.3	0.1	1.0	-15.8	16.9*	38.1*
CC(C)NC(=O)C1(C)CCN1Cc1ccc(C(F)(F)F)cc1 (configuration not stated)	.	10.1	.	1.2	-6.5	-0.7	.	.
C#CCN(Cc1cccc(F)c1)C(=O)c1nnc2c3ccccc3n(S(=O)(=O)c3ccc(C)cc3)c2n1	.	.	.	.	-3.4	.	.	.
COc1ccc(C2c3c(-c4ccccc4O)n[nH]c3C(=O)N2Cc2ccco2)cc1OC (configuration not stated)	-0.6	14.0	-0.1	-0.3	-8.2	-2.7	.	.
Cc1cccc(OC(=O)c2sc(Cl)nc2C)c1	2.1	31.6*	-0.2	-2.2	-4.6	.	13.9*	32.0*
CC(CCc1ccccc1)NC(=O)COC(=O)c1ccc(S(C)(=O)=O)c([N+](=O)[O-])c1 (configuration not stated)	-23.9	69.8*	0.2	-2.7	-8.5	-3.6	32.2*	55.5*
O=C(Oc1cccc2cccnc12)c1cccc([N+](=O)[O-])c1	-3.5	6.5	0.3	1.6	-6.9	-6.0	.	.
CS(=O)(=O)c1ccc(Cl)c(NC(=O)CSc2nc3ccccc3c(=O)n2CCCN2CCOCC2)c1	-0.8	31.5*	0.0	-0.9	-1.7	.	2.1	-0.5
CCOC(=O)c1cc([N+](=O)[O-])cc([N+](=O)[O-])c1Sc1ncnc2nc[nH]c12	.	58.1*	.	-3.3	-3.1	29.8	46.6*	46.6*
COc1ccc(C2C(C#N)=C(N)SC(N)=C2C#N)cc1OC	-1.1	1.6	0.1	-2.0	-3.0	-7.8	.	.
COc1ccc(N2C(=O)c3n[nH]c(C(C)C)c3C2c2ccc(F)cc2)cc1 (configuration not stated)	.	.	.	.	-3.5	.	.	.
O=C(NCCC(F)(F)F)C1Cc2c(-c3ccc(Cl)cc3)ccnc2O1 (configuration not stated)	.	2.6	.	0.7	-6.3	2.2	.	.
Cc1ccccc1NC(=O)COC(=O)c1ccc(S(C)(=O)=O)c([N+](=O)[O-])c1	?	47.0*	0.5	-1.9	-6.7	.	32.7*	50.6*
COc1cccc(/C=C/C2=CC(C)(C)NC(=S)N2)c1	9.1	28.7*	-0.1	-1.8	-3.9	.	-3.1	-9.6
CNC(=O)C1CCC(=O)N1Cc1c[nH]c2ccccc12 (configuration not stated)	.	.	.	.	-6.8	.	.	.
Cc1ccccc1N(CC(=O)NC1CCCCC1)C(=O)CNC(=O)c1cccs1	-8.3	30.2*	0.0	1.9	-8.7	.	-17.2	-32.9
COc1ccc(-n2c(-c3cccc(OC)c3)nc(=S)c3c2CCCC3)cc1	41.3	30.9*	0.1	-0.9	-0.7	.	16.8*	32.5*
O=C(Nc1cc(F)cc(F)c1)c1sc(Cl)nc1-c1ccccc1	3.0	31.5*	0.1	5.6	1.1	.	2.9	9.2
Cc1ccc(S(=O)(=O)N2CCC[C@H]2C(=O)OCC(=O)N2CCc3ccccc32)cc1	.	31.4*	-0.1	0.4	-0.6	-4.8	7.6	16.1
Cn1c(NCC2CCCCC2)nc2cc(-c3ccsc3)sc2c1=O	.	0.7	.	0.9	-7.1	14.7	.	.
O=C(c1nc2ccccn2c1CNCCn1ccc2ccccc21)N1CCOCC1	2.0	32.5*	-0.2	3.8	-1.6	10.4	-9.7	-21.2
CCCC1=NN2C(=N)/C(=C\c3cc(C)n(-c4cc(C)cc(C)c4)c3C)C(=O)N=C2S1	11.6	30.4*	0.0	2.1	-9.2	.	-0.7	-19.9
CCOc1ccccc1/C=C(\C#N)C(=O)Nc1cccc(C(=O)O)c1	9.6	38.0*	-0.1	-0.5	0.1	-3.0	-0.4	-0.1

Screens (PubChem BioAssay)
